Measured values as given in PubChem BioAssay.
Records with an inconclusive call do not appear.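 The calls were made as follows, unless noted: active = viability increase at or above a cutoff of the median across tested compounds plus 3 SD (cut at about 8.5% in these data, passing the limit was not always enough); inconclusive = some gains above the cutoff, reason not given; inactive = the rest.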

Legend:
[1] = OD615 S. cerevisiae growth inhibition, permissive medium, pilot counter-assay, permissive growth control for S. cerevisiae lifespan shortening project (AID 705;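 active = growth inhibition above 25% in both replicates, a cutoff set 3 SD above the mean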); settings: OD615, 24 h, at 10 µM, active compounds read high
Procedure, shortened: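 System: Engineered DeaD yeast | Buffer or medium: SC raffinose/galactose permissive medium | Doses: 10 µM single dose, 0.25% DMSO | Times: 24 h exposure, 30 °C | Measured by: OD615 turbidity read | Read-out: Yeast growth inhibition indicated by reduced 24 h OD615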

[2] = Restrictive medium S. cerevisiae growth inhibition, OD615, pilot screen of yeast lifespan reduction project, restrictive growth control (AID 706;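 active = growth inhibition above a set limit, 3 SD over mean compound inhibition, in both replicates, cut at about 43% in these data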;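 also: modified DeaD lifespan yeast strain shifted to restrictive glucose medium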); settings: OD615, 48 h, at 10 µM, active compounds read high
Procedure, shortened: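 Assay system: engineered S. cerevisiae DeaD strain; Buffer or medium: CSMM-D glucose medium; Dosing: 10 µM compound, 0.25% DMSO; Times: cell pre-growth 4 h, compound exposure 48 h, 30 °C; Detection: absorbance (optical density) measured at 615 nm.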

[3] = viability gain of MRP-1-high H69AR cells under doxorubicin, pilot screen, MRP-1 activator project, CellTiter-Glo, duplicate (AID 807); settings: H69AR viability with doxorubicin, CellTiter-Glo luminescence; at 10 µM; active compounds read high;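 also: compound pretreatment 18-22 h then 72 h combined with doxorubicin; 0% = doxorubicin alone and 100% = vehicle without doxorubicin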
[4] = growth suppression of beta-catenin knockout HCT116, pilot screen, human colon tumor cells (AID 823;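 active = cell viability at or below a set limit in both duplicate runs, the limit being the all-compound median minus 4 SD, cut at about 23% in these data, passing the limit was not always enough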;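 also: 0% = wells killed by 20 µM Hyamine and 100% = untreated DMSO cell wells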); settings: CellTiter-Glo, 60 h, at 10 µM, active compounds read low
[5] = growth suppression of PTEN-deleted HCT116, pilot screen, cell-based, HCT116 clonal line, CellTiter-Glo (AID 824;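 active = viability at or below 27.92% in each of two runs, the all-compound median minus 4 SD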;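 also: 0% = 20 µM Hyamine control and 100% = vehicle cell control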); settings: 60 h, at 10 µM, active compounds read low
[6] = inhibitors of the yeast RAM network, pilot screen, dse1pr::URA3 reporter, 5-FOA selection (AID 869;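 active = inhibition over a set limit, the all-compound mean plus 3 SD, in both replicate runs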;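 also: 0% = DMSO wells with no growth and 100% = 10 µM 1-NA-PP1 with full growth; RAM network block rescues cells from 5-FOA so hits raise OD615 growth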); settings: S. cerevisiae dse1pr::URA3 5-FOA growth, OD615, 2 d; at 10 µM; active compounds read high; strain carries analog-sensitive mutant Cbk1 kinase
[7] = RAM signaling pathway blockade in yeast – S. cerevisiae, Pdr1DBD-CYC8 efflux-inhibited sensitized strain, primary screen (AID 1298;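 active = RAM network inhibition above 8.4% in each of two replicates, 3 SD over the compound average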;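 also: 0% = DMSO untreated cells without growth and 100% = 10 µM 1-NA-PP1 full growth; higher means more yeast growth rescued from 5-FOA killing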); settings: S. cerevisiae cbk1-as DSE1-URA3 strain, 5-FOA growth OD615, 2 d; at 50 µM; active compounds read high

CCOCCn1c(CN(Cc2ccccc2)Cc2ccccc2)nc2c1c(=O)n(C)c(=O)n2C
inactive: growth inhibition [1] 0.79% | growth inhibition [2] 12.6% | viability increase [3] -2.62% | viability [4] 64.7% | viability [5] 57.6% | inhibition [6] 1.48% | RAM network inhibition [7] 5.44%

CSc1oc(-c2ccc(F)cc2)nc1S(=O)(=O)c1ccc(F)cc1
inactive: growth inhibition [1] -2.23% | growth inhibition [2] -6.25% | viability increase [3] -1.96% | viability [4] 85.1% | viability [5] 79.6% | inhibition [6] 1.59% | RAM network inhibition [7] 4.1%

COc1ccc(NC(=O)C2CCN(S(=O)(=O)c3cccc4cccnc34)CC2)cc1OC
inactive: growth inhibition [1] -4.2% | growth inhibition [2] 0.21% | viability increase [3] -1.69% | viability [4] 107% | viability [5] 96.6% | inhibition [6] 1.41% | RAM network inhibition [7] 1.04%

c1cncc(-c2noc(-c3ccco3)n2)c1
inactive: growth inhibition [1] -5.2% | growth inhibition [2] 7% | viability increase [3] 1.76% | viability [4] 96.7% | viability [5] 94.2% | inhibition [6] 1.41% | RAM network inhibition [7] 4.61%

O=C(Nc1ccccc1Cl)N1CCN(c2ccccn2)CC1
inactive: growth inhibition [1] -6.09% | growth inhibition [2] -5.88% | viability increase [3] -0.46% | viability [4] 103% | viability [5] 109% | inhibition [6] 1.91% | RAM network inhibition [7] 4.61%

CCOC(=O)COc1cccc2c(=O)n(CC(=O)N3CCN(C(=O)OCC)CC3)ccc12
inactive: growth inhibition [1] -4.37% | growth inhibition [2] -7.13% | viability increase [3] -2.1% | viability [4] 104% | viability [5] 96.1% | inhibition [6] 1.04% | RAM network inhibition [7] 4.18%

CCN(CCNS(=O)(=O)c1ccc2[nH]c(=O)sc2c1)c1ccccc1
inactive: growth inhibition [1] 0.725% | growth inhibition [2] 13% | viability increase [3] -1.31% | viability [4] 99% | viability [5] 87.6% | inhibition [6] 0.01% | RAM network inhibition [7] 2.83%

CP(=O)(COC(=O)c1ccccc1)COC(=O)c1ccccc1
inactive: growth inhibition [1] -20.8% | growth inhibition [2] -19% | viability increase [3] -0.63% | viability [4] 100% | viability [5] 96.5% | inhibition [6] 3.13% | RAM network inhibition [7] 1.26%

Cc1ccc(-c2noc(CSc3nnnn3-c3ccccc3)n2)cc1
inactive: growth inhibition [1] -16.9% | growth inhibition [2] 9.4% | viability increase [3] 2.8% | viability [4] 88.1% | viability [5] 97.8% | inhibition [6] 1.95% | RAM network inhibition [7] 7.44%

CCOc1ccccc1C1N(c2ccc(OC)cc2)C(=O)C2CCCN21 (stereo not given)
inactive: growth inhibition [1] -3.72% | growth inhibition [2] -10.4% | viability increase [3] -0.9% | viability [4] 99.8% | viability [5] 101% | inhibition [6] 2.9% | RAM network inhibition [7] -1.29%

Cn1c(C(=O)NCc2cccs2)cc2c(=O)n(C)c3ccccc3c21
inactive: growth inhibition [1] -0.025% | growth inhibition [2] -1.79% | viability increase [3] -3.65% | viability [4] 98.9% | viability [5] 98.1% | inhibition [6] 2.62% | RAM network inhibition [7] 1.75%

CCCCCCN1C(=O)C(O)=C(C(C)=O)C1c1ccc(Cl)cc1 (stereo not given)
inactive: growth inhibition [1] -6.47% | growth inhibition [2] 7.25% | viability increase [3] 0.3% | viability [4] 106% | viability [5] 100% | inhibition [6] -0.245% | RAM network inhibition [7] 8.31%

CCN1CCN(CCCNC(=O)c2ccc3c(c2)NC(=O)c2ccccc2S3)CC1
inactive: growth inhibition [1] -15.9% | growth inhibition [2] -14.5% | viability increase [3] -2.37% | viability [4] 90.6% | viability [5] 95.4% | inhibition [6] 0.905% | RAM network inhibition [7] 5.84%

CCC(C)[C@@H](C(=O)Nc1ccc2c(c1)OCO2)N1Cc2ccccc2C1=O (stereo not given in full)
inactive: growth inhibition [1] -14.7% | growth inhibition [2] -13.5% | viability increase [3] -2.97% | viability [4] 91.5% | viability [5] 75.1% | inhibition [6] 0.51% | RAM network inhibition [7] 4.42%

Cc1cc(NC(=O)c2cn(C3CCCCC3)c(=O)c3c2c2ccccc2n3C)no1
inactive: growth inhibition [1] -5.84% | growth inhibition [2] 11.9% | viability increase [3] -3.21% | viability [4] 71.7% | viability [5] 71.7% | inhibition [6] 1.8% | RAM network inhibition [7] 7.54%

CCc1ccc(NC(=O)CSc2nnc(Cn3c(=O)sc4ccccc43)n2C)cc1
inactive: growth inhibition [1] -4.66% | growth inhibition [2] -25.2% | viability increase [3] -1.98% | viability [4] 104% | viability [5] 97.6% | inhibition [6] 2.96% | RAM network inhibition [7] 8.29%

CC1CCCCN1Cc1nc2c(c(=O)n(C)c(=O)n2C)n1Cc1c(F)cccc1Cl (stereo not given)
inactive: growth inhibition [1] 1.95% | growth inhibition [2] -6.45% | viability increase [3] -3.05% | viability [4] 78.6% | viability [5] 79.2% | inhibition [6] 1.46% | RAM network inhibition [7] 0.66%

CC(=O)Nc1cccc(N2C(=O)CC(Cc3ccccc3)C2=O)c1 (stereo not given)
inactive: growth inhibition [1] -6.24% | growth inhibition [2] -3.32% | viability increase [3] -1.68% | viability [4] 91.5% | viability [5] 89% | inhibition [6] 0.52% | RAM network inhibition [7] 7.45%

Cc1ccc2cc(-c3noc(C4CCCO4)n3)c(=O)[nH]c2c1 (stereo not given)
inactive: growth inhibition [1] -12.5% | growth inhibition [2] -7.12% | viability increase [3] -0.44% | viability [4] 108% | viability [5] 100% | inhibition [6] 0.82% | RAM network inhibition [7] 4.44%

CC1(C(=O)NCc2cccnc2)CCC(=O)N1Cc1cccs1 (stereo not given)
inactive: growth inhibition [1] -2.29% | growth inhibition [2] -1.24% | viability increase [3] 0.38% | viability [4] 108% | viability [5] 102% | inhibition [6] 0% | RAM network inhibition [7] 3.95%

CCC(=O)c1ccc(N2CCN(C(=O)COc3ccc(F)cc3)CC2)c(F)c1
inactive: growth inhibition [1] -5.39% | growth inhibition [2] -3.45% | viability increase [3] -2.21% | viability [4] 73.7% | viability [5] 82.5% | inhibition [6] 1.71% | RAM network inhibition [7] 5.92%

CCS(=O)(=O)Nc1ccc(-c2ccc(NS(=O)(=O)CC)c(OC)c2)cc1OC
inactive: growth inhibition [1] -3.19% | growth inhibition [2] -1.95% | viability increase [3] -3.7% | viability [4] 103% | viability [5] 101% | inhibition [6] 2.69% | RAM network inhibition [7] 6.39%

CC1CCN(CCCNC(=O)c2cc3c(=O)n(C)c4ccccc4c3n2C)CC1
inactive: growth inhibition [1] 0.225% | growth inhibition [2] -4.35% | viability increase [3] -5.04% | viability [4] 43.1% | viability [5] 50% | inhibition [6] -0.26% | RAM network inhibition [7] 1.43%

CC(C)N1C(=O)C2C(c3ccccc3O)NC(C)(C(=O)O)C2C1=O (stereo not given)
inactive: growth inhibition [1] 7.56% | growth inhibition [2] 5.16% | viability increase [3] -0.38% | viability [4] 101% | viability [5] 104% | inhibition [6] 0.765% | RAM network inhibition [7] 1.54%

Cc1ccc(-n2ncc3c(=O)[nH]c(SCC(=O)N4CCCCC4)nc32)cc1
inactive: growth inhibition [1] -4.04% | growth inhibition [2] 2.2% | viability increase [3] -4.87% | viability [4] 94.6% | viability [5] 92.1% | inhibition [6] 1.27% | RAM network inhibition [7] 0.05%

COc1ccc(OC)c2sc(NC(=O)C3=COCCO3)nc12
inactive: growth inhibition [1] -14.8% | growth inhibition [2] 0.525% | viability increase [3] -2.76% | viability [4] 93% | viability [5] 90.9% | inhibition [6] 0.98% | RAM network inhibition [7] 3.16%

CCC(=NCCc1ccccc1)C1=C(O)CCC1=O
inactive: growth inhibition [1] 3.04% | growth inhibition [2] -0.44% | viability increase [3] -2.05% | viability [4] 98.3% | viability [5] 98.8% | inhibition [6] 0.325% | RAM network inhibition [7] 2.13%

COc1ccc(CCNC(=O)c2ccco2)cc1
inactive: growth inhibition [1] 13.4% | growth inhibition [2] 8.97% | viability increase [3] -2.79% | viability [4] 107% | viability [5] 91.8% | inhibition [6] 1.58% | RAM network inhibition [7] -1.03%

Cc1oc(-c2ccc(Cl)cc2)nc1CN1CCCC(C(=O)N2CCN(C(=O)c3ccco3)CC2)C1 (stereo not given)
inactive: growth inhibition [1] -8.52% | growth inhibition [2] -14.5% | viability increase [3] -4.07% | viability [4] 33.8% | viability [5] 54.6% | inhibition [6] -0.38% | RAM network inhibition [7] 7.1%

Cc1onc(-c2ccccc2Cl)c1C(=O)OCN1C(=O)c2ccccc2C1=O
inactive: growth inhibition [1] -16.8% | growth inhibition [2] -12.5% | viability increase [3] -2.89% | viability [4] 90% | viability [5] 99% | inhibition [6] 0.93% | RAM network inhibition [7] 5.34%

Cn1c(Cn2c(=O)sc3ccccc32)nnc1SCC(=O)Nc1ccccc1F
inactive: growth inhibition [1] -5.34% | growth inhibition [2] -10% | viability increase [3] -1.11% | viability [4] 104% | viability [5] 99.4% | inhibition [6] 1.62% | RAM network inhibition [7] 9.24%

CC(=O)CCS(=O)(=O)c1ccc(C)c(C)c1
inactive: growth inhibition [1] -1.55% | growth inhibition [2] -7.75% | viability increase [3] -6.33% | viability [4] 71.6% | viability [5] 90.2% | inhibition [6] 0.885% | RAM network inhibition [7] 1.15%

COc1cccc2c(=O)c(C/C=C(/C)Cl)c(C)[nH]c12
inactive: growth inhibition [1] -2.8% | growth inhibition [2] 5.71% | viability increase [3] -2.38% | viability [4] 97.5% | viability [5] 91.6% | inhibition [6] 0.075% | RAM network inhibition [7] -0.16%

COC(=O)NCC(c1cccnc1)N1CCN(c2ccccc2)CC1 (stereo not given)
inactive: growth inhibition [1] -3.09% | growth inhibition [2] -0.34% | viability increase [3] 0.41% | viability [4] 91.3% | viability [5] 96.8% | inhibition [6] 0.355% | RAM network inhibition [7] -1.35%

CCCNC(=O)c1noc2c1CCc1ccccc1-2
inactive: growth inhibition [1] -1.21% | growth inhibition [2] 5.41% | viability increase [3] -1.54% | viability [4] 98.3% | viability [5] 104% | inhibition [6] 0.305% | RAM network inhibition [7] -1.13%
